Active and inactive are the calls of the source. The rule behind the calls is not given here.
Experiments:
[1] = test system: Pseudomonas aeruginosa; experiment: Potentiation of rifampicin-induced antimicrobial activity against MDR/XDR Pseudomonas aeruginosa isolate PA260-97103 harboring GyrA Thr83Ile mutant assessed as rifampicin MIC50 incubated for 18 hrs by broth microdilution method (reference value: 8 microg/ml); format: functional; details: isolate PA260-97103, 18 h
[2] = test system: Acinetobacter baumannii; experiment: Antimicrobial activity against multidrug-resistant Acinetobacter baumannii AB030 incubated for 18 hrs by broth dilution method; format: functional; details: AB030, 18 h
Method in brief: (§1)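 Broth microdilution per CLSI: overnight cultures set to 0.5 McFarland in saline, diluted 1:50 in Mueller-Hinton broth to a final 5 × 10^5 CFU/mL, added to 2-fold serial dilutions, incubated 18 h at 37 °C; MIC is the lowest concentration without visible turbidity, confirmed at 590 nm.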

[3] = test system: Pseudomonas aeruginosa; experiment: Potentiation of ciprofloxacin-induced antibacterial activity against MDR/XDR Pseudomonas aeruginosa isolate 91433 devoid of GyrA T83I mutant assessed as fold reduction in ciprofloxacin MIC at 7.5 uM incubated for 18 hrs by broth microdilution method; format: functional
[4] = test system: Pseudomonas aeruginosa; experiment: Potentiation of moxifloxacin-induced antibacterial activity against MDR/XDR Pseudomonas aeruginosa isolate PA260-97103 harboring GyrA T83I mutant assessed as fold reduction in moxifloxacin MIC at 7.5 uM incubated for 18 hrs by broth microdilution method; format: functional
Method in brief: (§2)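 CLSI broth microdilution. Overnight cultures were set to 0.5 McFarland in saline, diluted 1:50 in Mueller-Hinton broth to a final 5 × 10^5 CFU/mL, and incubated 18 h at 37 °C against 2-fold antibiotic dilutions. A fixed adjuvant level was present throughout. MIC = lowest concentration with no visible turbidity, confirmed at 590 nm. Potentiation = fold drop in antibiotic MIC versus antibiotic alone.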

[5] = test system: Pseudomonas aeruginosa; experiment: Potentiation of minocycline-induced antimicrobial activity against MDR/XDR Pseudomonas aeruginosa isolate 101885 harboring GyrA Thr83Ile mutant assessed as minocycline MIC80 incubated for 18 hrs by broth microdilution method (reference value: 32 microg/ml); format: functional; details: isolate 101885, 18 h
[6] = test system: Acinetobacter baumannii; experiment: Synergistic antibacterial activity against multidrug-resistant Acinetobacter baumannii AB027 assessed as fractional inhibitory concentration index in presence of minocycline incubated for 18 hrs by broth dilution method; format: functional
[7] = test system: Pseudomonas aeruginosa; experiment: Potentiation of rifampicin-induced antibacterial activity against MDR/XDR Pseudomonas aeruginosa isolate 91433 devoid of GyrA T83I mutant assessed as fold reduction in rifampicin MIC at 9 uM incubated for 18 hrs by broth microdilution method; format: functional; method in brief: as §2
[8] = test system: Acinetobacter baumannii; experiment: Antimicrobial activity against multidrug-resistant Acinetobacter baumannii AB92247 incubated for 18 hrs by broth dilution method; format: functional; details: AB92247, 18 h; method in brief: as §1
[9] = test system: Klebsiella pneumoniae; experiment: Antimicrobial activity against Klebsiella pneumoniae 113250 incubated for 18 hrs by broth dilution method; format: functional; details: Klebsiella pneumoniae, 113250, 18 h
Method in brief: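 CLSI broth microdilution. Overnight cultures were adjusted to 0.5 McFarland in saline, diluted 1:50 in Mueller-Hinton broth, and inoculated at a final 5 × 10^5 CFU/mL. Compounds were tested as 2-fold serial dilutions and incubated 18 h at 37 °C. MIC was the lowest concentration with no visible turbidity, confirmed by absorbance at 590 nm.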

[10] = test system: Acinetobacter baumannii; experiment: Synergistic antibacterial activity against multidrug-resistant Acinetobacter baumannii AB92247 assessed as fractional inhibitory concentration index in presence of rifampicin incubated for 18 hrs by broth dilution method; format: functional
[11] = test system: Pseudomonas aeruginosa; experiment: Potentiation of rifampicin-induced bactericidal activity in MDR/XDR Pseudomonas aeruginosa isolate PA259-96918 harboring GyrA T83I mutant assessed as decrease in viable bacterial count at 1 ug/ml incubated for 8 hrs in presence of 1 ug/ml rifampicin by time kill curve assay; format: functional, organism-based
Method in brief: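 Time-kill assay against XDR P. aeruginosa PA259. Overnight culture adjusted to 0.5 McFarland in saline, diluted 1:50 in LB. Incubated at 37 °C for 24 h with rifampicin and adjuvant, alone or combined at various concentrations. Aliquots taken at intervals, serially diluted in PBS and plated on LB agar. Colonies counted after 20 h at 37 °C. Untreated cells as control.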

[12] = test system: Klebsiella pneumoniae; experiment: Potentiation of minocycline-induced antibacterial activity against Klebsiella pneumoniae 113254 assessed as fold reduction in minocycline MIC at 4.1 uM incubated for 18 hrs by broth dilution method; format: functional
Method in brief: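 Antibiotic MIC determined by CLSI broth microdilution (MHB, 5 × 10^5 CFU/mL, 18 h, 37 °C), once alone and once with a fixed concentration of the adjuvant. Potentiation is the ratio of the antibiotic MIC alone to its MIC in the presence of the adjuvant.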

With `COc1c(N2C[C@@H]3CCCN(CCCCCCCCCCCCO[C@@H]4[C@@H](O)[C@H](N)C[C@H](N)[C@H]4O[C@H]4O[C@H](CN)[C@@H](O)C[C@H]4N)[C@@H]3C2)c(F)cc2c(=O)c(C(=O)O)cn(C3CC3)c12.Cl.Cl.Cl.Cl.Cl` the MIC50 [1] was 0.06 µg/mL, the MIC [2] was over 16 µg/mL and the “fold change (FC)” value [3] was 16. For the same molecule, the “fold change (FC)” value [4] was 64, the MIC80 [5] was 1 µg/mL and the “fractional inhibitory concentration index (FICI)” value [6] was over 1.

For `Cl.Cl.Cl.Cl.Cl.Cl.NC[C@H]1O[C@H](O[C@H]2[C@H](OCCCCCCCCCCN3CCN(Cc4cccc5ccccc45)CC3)[C@@H](O)[C@H](N)C[C@@H]2N)[C@H](N)C[C@@H]1O`, the “fold change (FC)” value [7] was 4.

With `Cl.Cl.Cl.Cl.Cl.NC[C@H]1O[C@H](O[C@H]2[C@H](OCCCCCCCCCCCCN3CCN(c4cc5c(cc4F)c(=O)c(C(=O)O)cn5C4CC4)CC3)[C@@H](O)[C@H](N)C[C@@H]2N)[C@H](N)C[C@@H]1O` the MIC [8] was 128 µg/mL, the MIC [9] was 128 µg/mL and the “fractional inhibitory concentration index (FICI)” value [10] was 0.039. The Activity [11] was “Active” and the “fold change (FC)” value [12] was 2.
